# Test results: ChEMBL document CHEMBL3627612, “Hirsutinolide Series Inhibit Stat3 Activity, Alter GCN1, MAP1B, Hsp105, G6PD, Vimentin, TrxR1, and Importin α-2 Expression, and Induce Antitumor Effects against Human Glioma” (J Med Chem, 2015)
# Active and inactive are the calls of the source. The rule behind the calls is not given here.
# Key:
# U-251 [1] = experiment: Induction of apoptosis in human U251MG cells assessed as PARP level at […] after 24 to 48 hrs by immunoblot analysis; assay type: functional, cell-based
# U-251 [2] = experiment: Antimitotic activity in human U251MG cells assessed as defect in sister chromatid segragation at 0.1 uM after 15 hrs confocal microscopic analysis; assay type: functional, cell-based
# Outline: (§1)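 U251MG on coverslips synchronized by double thymidine block (2 mM), released 9 h, treated 15 h (8 μM; paclitaxel 100 nM). Fixed 4% paraformaldehyde, digitonin-permeabilized, BSA-blocked, stained for β-tubulin and MAP1B with DAPI counterstain; chromatid structure and segregation scored by confocal microscopy.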
# U-251 [3] = experiment: Antimitotic activity in human U251MG cells assessed as defect in chromatid structure at 0.1 uM after 15 hrs confocal microscopic analysis; assay type: functional, cell-based; outline: as §1
# U-251 [4] = experiment: Induction of apoptosis in human U251MG cells assessed as cleaved caspase-3 level at […] after 24 to 48 hrs by immunoblot analysis; assay type: functional, cell-based
# [5] = molecular target: Signal transducer and activator of transcription 3 (Mus musculus) (UniProt P42227); details: NIH3T3, 5 uM
# Signal transducer and activator of transcription 3 (Mus musculus), sequence (P42227 whole entry): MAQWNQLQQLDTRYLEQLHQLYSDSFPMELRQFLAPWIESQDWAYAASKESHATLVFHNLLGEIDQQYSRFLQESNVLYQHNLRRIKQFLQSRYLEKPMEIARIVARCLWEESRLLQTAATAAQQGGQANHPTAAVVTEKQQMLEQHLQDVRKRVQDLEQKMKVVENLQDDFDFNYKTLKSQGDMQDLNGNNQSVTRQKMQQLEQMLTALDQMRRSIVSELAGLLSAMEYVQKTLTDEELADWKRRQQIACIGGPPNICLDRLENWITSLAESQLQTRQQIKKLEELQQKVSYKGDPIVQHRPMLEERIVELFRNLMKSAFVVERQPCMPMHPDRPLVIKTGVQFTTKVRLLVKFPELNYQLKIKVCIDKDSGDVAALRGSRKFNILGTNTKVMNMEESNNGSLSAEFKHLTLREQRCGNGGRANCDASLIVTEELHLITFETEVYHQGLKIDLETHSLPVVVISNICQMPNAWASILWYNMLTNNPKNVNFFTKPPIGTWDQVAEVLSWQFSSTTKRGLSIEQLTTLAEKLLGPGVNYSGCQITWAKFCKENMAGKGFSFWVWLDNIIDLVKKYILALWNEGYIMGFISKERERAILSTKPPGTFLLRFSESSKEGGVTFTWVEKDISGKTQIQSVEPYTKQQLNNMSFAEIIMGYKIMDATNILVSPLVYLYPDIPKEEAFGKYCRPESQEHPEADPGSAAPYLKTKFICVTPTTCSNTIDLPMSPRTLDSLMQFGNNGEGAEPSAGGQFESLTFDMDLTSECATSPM
# [6] = molecular target: T1, Signal transducer and activator of transcription 3 (Homo sapiens, UniProt P40763); experiment: Inhibition of Stat3 activity in human U251MG cells assessed as phosphorylated Stat3 level after 2 hrs by immunoblot analysis; assay type: cell-based; details: U-251
# T1 sequence (P40763 whole entry): as the sequence (P42227 whole entry) above, with D760E counted along it
# Outline: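 U251MG cells treated with 5 μM compound for 0–24 h, or with 0–5 μM for 2 h. Whole-cell lysates immunoblotted for pStat3, Stat3, GAPDH. Control was 0.025% DMSO-treated cells.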
# U-251 [7] = experiment: Antiproliferative activity against human U251MG cells at 5 uM for 72 hrs by cyquant assay; assay type: functional
# Outline: (§2)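 CyQuant proliferation assay after 72 h compound exposure of cultured cells; relative viability normalized to DMSO-treated control; IC50 values derived. Glioma lines grown in RPMI or DMEM with 10% FBS and 1% nonessential amino acids.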
# [8] = molecular target: Signal transducer and activator of transcription 1/ 3 (Mus musculus) (UniProt P42227+P42225); details: NIH3T3, 5 uM
# [9] = Cytotoxicity against mouse NIH/3T3 cells after 72 hrs by cyquant cells; assay type: cell-based; details: NIH3T3, 72 h; outline: as §2
# [10] = molecular target: T2, Signal transducer and activator of transcription 1 (Mus musculus) (UniProt P42225); experiment: Inhibition of Stat1 dimer DNA binding activity in EGF-stimulated mouse NIH3T3 nuclear extract expressing human EGFR at 5 uM preincubated for 30 mins followed by addition of radiolabeled probe hSIE for 30 mins by EMSA
# T2 sequence (whole entry): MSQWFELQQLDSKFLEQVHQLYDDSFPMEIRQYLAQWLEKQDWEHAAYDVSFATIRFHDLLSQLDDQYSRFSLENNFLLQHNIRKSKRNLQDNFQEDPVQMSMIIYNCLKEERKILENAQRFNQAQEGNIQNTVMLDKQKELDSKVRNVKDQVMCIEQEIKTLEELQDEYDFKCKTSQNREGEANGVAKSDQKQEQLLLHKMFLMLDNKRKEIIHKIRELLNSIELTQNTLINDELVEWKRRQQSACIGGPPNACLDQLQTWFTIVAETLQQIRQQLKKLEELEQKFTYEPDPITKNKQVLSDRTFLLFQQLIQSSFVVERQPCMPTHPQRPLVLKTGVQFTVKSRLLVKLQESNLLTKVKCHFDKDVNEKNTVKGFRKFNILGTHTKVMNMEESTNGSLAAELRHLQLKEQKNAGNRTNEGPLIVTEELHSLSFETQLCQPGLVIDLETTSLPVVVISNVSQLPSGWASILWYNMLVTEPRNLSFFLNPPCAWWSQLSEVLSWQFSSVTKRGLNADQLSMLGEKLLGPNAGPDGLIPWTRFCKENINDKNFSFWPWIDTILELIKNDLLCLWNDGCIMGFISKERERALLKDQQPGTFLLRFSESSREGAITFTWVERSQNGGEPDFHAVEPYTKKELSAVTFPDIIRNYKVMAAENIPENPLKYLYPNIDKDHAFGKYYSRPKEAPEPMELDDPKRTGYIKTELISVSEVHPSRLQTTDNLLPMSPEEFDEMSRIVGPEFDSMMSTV
# [11] = molecular target: Signal transducer and activator of transcription 3 (Mus musculus) (UniProt P42227); experiment: Inhibition of Stat3 dimer DNA binding activity in mouse NIH3T3/vSrc nuclear extract at 5 uM preincubated for 30 mins followed by addition of radiolabeled probe hSIE for 30 mins by EMSA
# [12] = molecular target: T1, Signal transducer and activator of transcription 3; details: U-251, 5 uM
# [13] = Antiproliferative activity against human U251MG cells for 72 hrs by cyquant assay; assay type: functional, cell-based; details: U-251, 72 h; outline: as §2
# [14] = Antiproliferative activity against human SF295 cells for 72 hrs by cyquant assay; assay type: functional, cell-based; details: SF-295, 72 h; outline: as §2
# [15] = molecular target: T1, Signal transducer and activator of transcription 3; experiment: Binding affinity to Stat3 (unknown origin) by NMR analysis
# [16] = Antiproliferative activity against human U373MG cells for 72 hrs by cyquant assay; assay type: functional, cell-based, U-373MG ATCC; details: U373 MG; outline: as §2
# [17] = Cytotoxicity against mouse NIH/3T3 cells at 5uM after 72 hrs by cyquant cells; assay type: cell-based; details: nih3t3, 72 h; outline: as §2
# [18] = molecular target: T1, Signal transducer and activator of transcription 3; experiment: Inhibition of Stat3 activity in human U251MG cells assessed as phosphorylated Stat3 level at 5 uM by immunoblot analysis; assay type: cell-based; details: U-251, TDE = time-dependent effect
# SF-295 = experiment: Antiproliferative activity against human SF295 cells at 5 uM for 72 hrs by cyquant assay; assay type: functional, cell-based
# MDA-MB-231 [19] = experiment: Antiproliferative activity against human MDA-MB-231 cells at 5 uM for 72 hrs by cyquant assay; assay type: functional, cell-based
# MCF7 = experiment: Antiproliferative activity against human MCF7 cells for 72 hrs by cyquant assay; assay type: functional, cell-based; details: MCF7, 72 h; outline: as §2
# MDA-MB-231 [20] = experiment: Antiproliferative activity against human MDA-MB-231 cells for 72 hrs by cyquant assay; assay type: functional, cell-based; details: MDA-MB-231, 72 h; outline: as §2
# NIH3T3 = experiment: Inhibition of Stat5 dimer DNA binding activity in EGF-stimulated mouse NIH3T3 nuclear extract expressing human EGFR at 5 uM preincubated for 30 mins followed by addition of radiolabeled probe MGFe for 30 mins by EMSA; assay type: cell-free
# U-251 [21] = experiment: Induction of apoptosis in human U251MG cells assessed as PARP level at 0.5 to 10 nM after 24 to 48 hrs by immunoblot analysis; assay type: functional, cell-based
# Outline: (§3)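 U251MG human glioma cells (RPMI or DMEM, 10% FBS, 1% nonessential amino acids) treated for 24 or 48 h, with paclitaxel or staurosporine run alongside. Whole-cell lysates were prepared and analysed by SDS-PAGE and immunoblotting, probing for PARP and caspase 3 cleavage as apoptosis markers.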
# U-251 [22] = experiment: Induction of apoptosis in human U251MG cells assessed as cleaved caspase 3 level at 0.5 to 10 nM after 24 to 48 hrs by immunoblot analysis; assay type: functional, cell-based; outline: as §3
compound,measurement,setting,value
CC(=O)O[C@H]1C(=O)[C@@]2(C)[C@H]([C@H](OC(=O)c3ccccc3)[C@]3(O)C[C@H](OC(=O)[C@H](O)[C@@H](NC(=O)c4ccccc4)c4ccccc4)C(C)=C1C3(C)C)[C@]1(OC(C)=O)CO[C@@H]1C[C@@H]2O,Activity,U-251 [1],Active
same,Activity,U-251 [2],Active
same,Activity,U-251 [3],Active
same,Activity,U-251 [4],Active
CC(C)=CCC/C(C)=C/C(=O)OCC1=C2/C(=C\[C@@]3(C)CC[C@](O)(O3)[C@H](C)C[C@@H]2O)OC1=O,inhibition,[5],Active
same,inhibition,[6],Dose-dependent effect
same,inhibition,U-251 [7],Active
same,inhibition,[8],Active
same,IC50,[9],> 5 µM
same,inhibition,[10],Active
same,inhibition,[11],Active
same,inhibition,[12],inactive
same,IC50,[13],1 µM
C=C(C)C(=O)O[C@H]1C[C@@H](C)[C@]2(O)CC[C@](C)(/C=C3/OC(=O)C(COC(C)=O)=C31)O2,IC50,[14],9.1 µM
same,inhibition,U-251 [7],Active
same,Activity,[15],Dose-dependent effect
same,IC50,[16],8.3 µM
same,Activity,[17],Toxic
same,IC50,[9],7.1 µM
same,inhibition,[18],tde
same,inhibition,SF-295,Active
same,inhibition,MDA-MB-231 [19],Active
same,inhibition,[10],inactive
same,IC50,MCF7,7.7 µM
same,inhibition,[11],Active
same,IC50,MDA-MB-231 [20],5.2 µM
same,IC50,[13],2.6 µM
same,inhibition,NIH3T3,inactive
CN[C@@H]1C[C@H]2O[C@@](C)([C@@H]1OC)n1c3ccccc3c3c4c(c5c6ccccc6n2c5c31)C(=O)NC4,Activity,U-251 [21],Active
same,Activity,U-251 [22],Active
